Data: ChEMBL document CHEMBL4196166 (J Med Chem, 2018)
Calls of active or inactive are those of the source. The calls are words filed in the database; no cut-off is given here.

Assays:
Trypsin [1] = molecular target: T1, Trypsin (Homo sapiens, UniProt P07477+P07478+P35030); assay: Inhibition of trypsin (unknown origin) using chromogenic H-D-Ile-L-Pro-L-Arg-p-nitoraniline as substrate by […]; format: protein assay
MDA-MB-231 = assay: Cytotoxicity against human MDA-MB-231 cells assessed as reduction in cell viability after 48 hrs by CellTiter 96 Aqueous One solution cell proliferation assay; format: functional, cell-based; conditions: MDA-MB-231, 48 h
Procedure, shortened: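 Cells grown in DMEM high glucose with 10% heat-inactivated FCS, seeded at 5000/well and left 18 h. Compounds added at 1 nM–100 µM final (0.2% vehicle), n = 4 wells per concentration, with colour blanks. After 48 h, MTS reagent added for 2 h and A490 read. IC50 from a variable-slope sigmoidal fit.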

[2] = molecular target: T2, Epithelial sodium channel subunit beta (Homo sapiens, UniProt P51168); assay: Inhibition of S-3969-stimulated recombinant human ENaC beta subunit expressed in HEK293 cells at 10 uM preincubated for 5 mins followed by S-3969 stimulation by FLIPR assay; format: cell-based; conditions: hek293, 10 µM
T2 sequence (P51168 whole entry): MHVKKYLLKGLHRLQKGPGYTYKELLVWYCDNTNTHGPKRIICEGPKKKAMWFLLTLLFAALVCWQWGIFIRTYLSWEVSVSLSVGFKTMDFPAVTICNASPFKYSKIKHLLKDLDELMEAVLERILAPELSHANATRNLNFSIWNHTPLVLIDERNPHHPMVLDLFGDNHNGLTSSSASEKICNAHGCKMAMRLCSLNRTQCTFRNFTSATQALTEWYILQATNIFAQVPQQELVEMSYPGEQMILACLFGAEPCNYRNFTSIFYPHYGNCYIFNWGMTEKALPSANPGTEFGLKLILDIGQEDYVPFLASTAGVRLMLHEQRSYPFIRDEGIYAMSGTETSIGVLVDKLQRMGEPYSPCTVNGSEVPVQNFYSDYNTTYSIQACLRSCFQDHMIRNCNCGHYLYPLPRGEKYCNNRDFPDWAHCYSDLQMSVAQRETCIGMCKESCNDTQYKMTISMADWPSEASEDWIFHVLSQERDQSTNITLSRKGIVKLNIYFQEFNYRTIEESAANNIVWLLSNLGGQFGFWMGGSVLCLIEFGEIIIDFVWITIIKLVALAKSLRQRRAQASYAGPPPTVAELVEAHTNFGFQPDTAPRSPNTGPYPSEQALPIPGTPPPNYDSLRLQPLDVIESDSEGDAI
Procedure, shortened: (§1)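 HEK-293 cells transfected with human ENaC α, β and γ cDNA together, plated at 20 000 cells/well, incubated overnight at 37 °C. Loaded with membrane-potential red dye for 30 min at 37 °C. Compound preincubated 5 min in HEPES-buffered salt solution (pH 7.4, 0.3% DMSO), then stimulated with 1 µM S-3969, read on FLIPR. Signal normalized to agonist alone (100%) and agonist plus 30 µM benzamil (0%). n = 4 wells.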

[3] = molecular target: T3, Epithelial sodium channel subunit gamma (Homo sapiens, UniProt P51170); assay: Inhibition of S-3969-stimulated recombinant human ENaC gamma subunit expressed in HEK293 cells at 10 uM preincubated for 5 mins followed by S-3969 stimulation by FLIPR assay; format: cell-based; conditions: hek293, 10 µM; procedure, shortened: as §1
T3 sequence (P51170 whole entry): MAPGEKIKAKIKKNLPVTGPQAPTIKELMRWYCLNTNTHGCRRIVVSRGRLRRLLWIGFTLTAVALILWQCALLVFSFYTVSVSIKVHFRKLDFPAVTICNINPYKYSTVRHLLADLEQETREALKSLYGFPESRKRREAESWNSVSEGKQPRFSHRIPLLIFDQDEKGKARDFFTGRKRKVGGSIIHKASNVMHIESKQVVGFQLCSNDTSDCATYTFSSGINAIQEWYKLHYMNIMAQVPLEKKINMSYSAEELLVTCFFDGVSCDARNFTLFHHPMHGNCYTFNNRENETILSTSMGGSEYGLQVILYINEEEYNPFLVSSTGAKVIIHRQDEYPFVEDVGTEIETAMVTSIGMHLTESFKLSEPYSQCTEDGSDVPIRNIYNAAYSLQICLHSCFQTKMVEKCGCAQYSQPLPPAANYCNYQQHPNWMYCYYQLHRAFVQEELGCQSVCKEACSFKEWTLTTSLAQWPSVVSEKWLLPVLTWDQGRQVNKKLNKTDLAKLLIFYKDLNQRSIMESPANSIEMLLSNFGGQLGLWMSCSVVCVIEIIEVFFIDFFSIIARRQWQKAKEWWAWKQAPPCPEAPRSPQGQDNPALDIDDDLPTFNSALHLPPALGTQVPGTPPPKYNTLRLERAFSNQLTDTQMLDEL

Trypsin [4] = molecular target: T1, Trypsin; assay: Inhibition of trypsin (unknown origin) at 10 nM to 33.3 uM after 30 mins by gel-based ABPP assay; format: protein assay
HT-1080 = assay: Antimetastatic activity against luciferase-tagged human HT1080 cells xenografted in NOD.Cg-Prkdc-IL2rg<tm1Wjl>SzJAusb mouse assessed as inhibition of late-stage lung metastasis at 7.5 mg/kg/day, ip administered […] measured day 21; format: functional; conditions: HT-1080, ip
Procedure, shortened: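 2.5 × 10^5 luciferase-tagged HT-1080 cells in PBS given by lateral tail vein on day 0. Daily ip dosing at 7.5 mg/kg from day -1 to day 20 (vehicle 50 mM acetate pH 5.5, 7.5% DMSO, 0.75% Tween80). Lungs harvested at day 21, homogenized, and tumour burden measured by luciferase assay. n = 4–6; one-way ANOVA with Dunnett's test.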

Homo sapiens [5] = assay: Antitumor activity against human PSC xenografted in BALB/c nu/nu mouse co-implanted with human AsPC1 cells assessed as reduction in tumor volume at 10 mg/kg/day, ip measured after 28 days post first dose; format: functional, organism-based
Procedure, shortened: (§2)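 Orthotopic AsPC-1 plus human stellate cell co-implant (1×10^6 each) in the pancreatic tail of female nude BALB/c nu/nu mice. From day 7, dosed for 4 weeks (n = 4/group) with 10 mg/kg/day ip in acetate pH 5.5/DMSO/Kolliphor vehicle, or gemcitabine 75 mg/kg gavage twice weekly. Tumors resected at 4 weeks after first injection and measured with calipers by two observers. Volume = 1/2(length×breadth×width). Mean ± SEM.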

Homo sapiens [6] = assay: Antitumor activity against human AsPC1 cells xenografted in BALB/c nu/nu mouse co-implanted with human PSC assessed as reduction in tumor volume at 10 mg/kg/day, ip measured after 28 days post first dose; format: functional, organism-based; procedure, shortened: as §2
ASPC1 = assay: Antimetastatic activity against human AsPC1 cells xenografted in BALB/c nu/nu mouse co-implanted with human PSC assessed as reduction in metastasis lesions in liver at 10 mg/kg/day, ip measured after 28 days post first dose by microscopic analysis; format: functional, organism-based
Procedure, shortened: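 Female athymic BALB/c nu/nu mice, 6–8 weeks old. 1×10^6 AsPC-1 and 1×10^6 human pancreatic stellate cells in 50 µL PBS injected into the pancreatic tail. Treatment randomized on day 7 (n = 4/group) for 4 weeks: 10 mg/kg/day ip in 50 mM sodium acetate pH 5.5/10% DMSO/1% Kolliphor HS-15, or gemcitabine 75 mg/kg by oral gavage twice weekly, or vehicle. At kill, liver scored for visible macrometastases, fixed in formalin, and 4 µm sections stained with H&E. Chi-square test.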

Row | SMILES | IC50 (Trypsin [1]) | IC50 (MDA-MB-231) | inhibition (INH) [2] | inhibition (INH) [3] | inhibition (Trypsin [4]) | inhibition in vivo at 7.5 mg/kg/day (HT-1080) | Activity (Homo sapiens [5]) | Activity (Homo sapiens [6]) | Activity (ASPC1)
1 | N=C(N)NC(=O)c1nc(Cl)c(N2CCCCCC2)nc1N [N,N-HEXAMETHYLENEAMILORIDE] | > 10 µM | 27.3 µM | Not Active | Not Active | – | – | – | – | –
2 | N=C(N)NC(=O)c1nc(-c2cc3ccccc3o2)c(N2CCCCCC2)nc1N | > 10 µM | – | Not Active | Not Active | Active | 21% | Active | Active | Active
3 | COc1ncc(-c2nc(C(=O)NC(=N)N)c(N)nc2N2CCCCCC2)cn1 | – | > 100 µM | – | – | Active | 33% | Active | Active | Active
